Measurements as given in ChEMBL document CHEMBL4513216, “Probing the Open Global Health Chemical Diversity Library for Multistage-Active Starting Points for Next-Generation Antimalarials” (ACS Infect Dis, 2020).

experiment: Toxicity liver stage against HepG2, at 10uM; type: cell-based; design: test concentration 10 uM, cell line HepG2-A16-CD81EGFP; conditions: human, HepG2-A16-CD81EGFP cells; read-out: INHIBITION
Summary of the method: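 Uninfected HepG2-A16-CD81EGFP cells, 3 × 10^3 per well, 1536-well, plated on prespotted compound at 10 μM final, parasite-free screening media added to match infected plates; puromycin 10 μM positive, DMSO 0.5% negative; run in parallel with 48 h PbLuc assay at 37 °C, 5% CO2; viability by CellTiter-Glo luminescence, normalized to controls.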

SMILES | cytotoxicity at 10 µM [%]
CC(Cc1ccco1)NC(=O)Nc1ccc(S(C)(=O)=O)nc1 (stereo unspecified) | 3.95
Cc1ccc(S(=O)(=O)NC[C@H]2OC[C@@H](NCc3ccccn3)[C@@H]2O)cc1 | -52.5
Nc1ncncc1-c1noc([C@@H]2CCCN2CCCc2ccccc2)n1 | 1.58
COc1c[nH]c(C(=O)N2CCN(c3cccc(Cl)c3)CC2)cc1=O | -1
O=c1cc2c(nn1CN1CCN(c3ccccc3)CC1)CCCC2 | -9.58
CCN1CCCC1CNC(=O)Cc1c(C)n[nH]c1-c1ccc(F)cc1 (stereo unspecified) | -3.02
O=C(CSc1nc2c(cnn2CCO)c(=O)[nH]1)NC1CCCCC1 | -8.07
Cc1cc(NC(=O)CC2(Cn3cnnn3)CCCCC2)nn1C | 10.4
Cc1cc(C)cc(OCn2ccc(C(=O)O)n2)c1 | 6.06
O=C(c1n[nH]cc1Cl)N1CCOCC1 | 9.02
CCn1nc(C)c2nc(C)nc(NCCCn3cccn3)c21 | 2.38
CCn1ccc(NC(=O)CCc2c(C)noc2C)n1 | 7.16
CC(CN(C)C)Nc1nc(O)cc(Cc2ccccc2F)n1 (stereo unspecified) | 13.2
O[C@@H]1C[C@H]2CN(Cc3ccsc3)[C@@H](Cc3ccccc3)CN2C1 | -2.13
CCC1c2ccc(C)n2CCN1C(=O)Cn1cnc2sc(C)cc2c1=O (stereo unspecified) | 6.09
CN(C)Cc1cnc(C2CN(C(=O)c3ccccc3Cl)CCO2)[nH]1 (stereo unspecified) | 1.07
Cc1cc(O)cc(C2CCCN2C(=O)c2ccncc2)n1 (stereo unspecified) | 8.16
Fc1ccc(Oc2nccnc2C2CCN(C3CCOCC3)CC2)cc1 | -2.5
COc1cc(C2Nc3cc(Cl)ccc3C3=NCCN32)cc(OC)c1OC (stereo unspecified) | -24.8
CCC(=O)N1CCC(c2nc(O)c3c(n2)CN(C2CCCCC2)CC3)C1 (stereo unspecified) | -15.7
CCn1cc(CN2CCC(O)(Cn3ccc4ncccc43)CC2)cn1 | -16.3
CC(=O)N1CCC(C(=O)c2cc(C)cnc2N)CC1 | -0.0531
O=C(c1ccc(Cl)cc1)N1CC2(CCNC2)OCc2ccccc21 (stereo unspecified) | 9.9

SMILES | cytotoxicity at 10 µM [%]
O=C(c1cc(Cl)c[nH]1)N(CCCO)Cc1cccnc1 | 7.48
O=C(c1ccc(-c2cccs2)cc1F)N1CCN(CCO)CC1 | -47.3
CC(=O)Nc1nc(COc2nc(C)no2)cs1 | -16.6
CCCn1ccnc1SCC(=O)NC(Cc1ccccc1)C(C)=O (stereo unspecified) | -9.58
O=S(=O)(NCCCn1cccn1)c1ccc2c(c1)CCC2 | -4.59
CN(Cc1ccco1)C(=O)CN1C(=O)c2cc(Cl)c(Cl)cc2C1=O | 1.11
COCc1noc(Cn2c(C3CC3)nc3ccccc32)n1 | 13.2
N#CC1(NC(=O)COC(=O)Cc2cc(Cl)c3c(c2)OCCO3)CCCC1 | 0.935
CCc1nsc(N2CCCN(CC(=O)N(C)C3CC3)CC2)n1 | -9.43
O=C(NCCNS(=O)(=O)c1cccc(Cl)c1)C1CCCO1 (stereo unspecified) | 11.5
CCc1ccc(C(COC)NC(=O)c2ccc(C(N)=O)cc2)o1 (stereo unspecified) | -2.65
Cc1cc(C(=O)NCC2(N(C)C)CCCC2)c(C)n1-c1cccnc1 | -8.41
Cc1ncsc1C(=O)NC1CCN(c2ncccc2C#N)CC1 | 2.68
CCc1ccc(C(C)NC(=O)CCc2nc(-c3nnc[nH]3)no2)cc1 (stereo unspecified) | -1.98
CC(C)c1nccn1C1CCCN(C(=O)c2ccc(=O)n(C)n2)C1 (stereo unspecified) | 7.8
COC(=O)N1CCN(Cc2ccccc2C(C)(C)C#N)CC1 | -3.53
CN(Cc1nnc(C2CC2)n1C)C1CCN(CCS(C)(=O)=O)C1 (stereo unspecified) | 0.918
CC(NC(=O)Cn1ccnc1)c1ccc(OCC2CC2)c(F)c1 (stereo unspecified) | 0.99
Cc1cc(C(=O)N2CCCN(Cc3cnn(C(C)C)c3)CC2)no1 | 0.243
FC(F)(F)Sc1ccc(NCc2nnc(C3CC3)o2)cc1 | 5.69
COCCCn1ccc(NCc2cnc(C(C)(C)C)s2)n1 | 5.91
Cc1cnn(-c2cccc(N3CCCCC3)n2)c1 | 0.247
O=C(CCS(=O)(=O)C1CCCC1)NCCc1cccnc1 | 6.86

SMILES | cytotoxicity at 10 µM [%]
CN(CCN1CCOCC1)S(=O)(=O)CC1CCCC1 | 10.2
CC1COCCN1Cc1noc(C(C)(C)C)n1 (stereo unspecified) | 5.67
CN1CCN(c2ccccc2NC(=O)NCC[S+](C)[O-])CC1 (stereo unspecified) | -2.41
Cc1cccc2c1NC(c1cnc(C3CCC3)s1)NC2=O (stereo unspecified) | 5.11
CO[C@H]1CN(C(=O)OC(C)(C)C)CC1NCc1cc[nH]c1 (stereo partly specified) | -46.6
COCCOCCCNC(=O)c1cc(Cl)cc2cccnc12 | 32.6
CC(C)CC(c1nc(-c2cnn(C)c2)no1)N1CCCCC1=O (stereo unspecified) | -42
Cc1cccc2c(CCNS(=O)(=O)C3CCOC3)c[nH]c12 (stereo unspecified) | 12.7
Fc1cccc(CCN(c2ccc3nnnn3n2)C2CC2)c1 | 4.21
CC(c1ccccc1F)N1CCN(C(=O)Cc2ccncc2)CC1 (stereo unspecified) | -2.94
Cc1cc(CN2CCCC(C)(CO)C2)ccc1F (stereo unspecified) | -20.4
CC(C)N(C)Cc1cnc2n1CCN(C(=O)c1cccs1)C2 | -74.2
O=C(NCc1ccccc1)N1CCn2c(Cn3cccn3)cnc2C1 | -71
CN(C)C(=O)N1CCC2(CC1)C(c1cnn(C)c1)CC(=O)N2C (stereo unspecified) | -78.2
Cc1occc1C(=O)N1CCn2c(COCC3CC3)cnc2C1C (stereo unspecified) | 7.02
CC1c2ncc(COCC3CC3)n2CCN1C(=O)c1ccnn1C (stereo unspecified) | 4.68
Cn1cc(-c2nnn3c2COC(CNCc2ccncc2)C3)cn1 (stereo unspecified) | 0.887
c1ccc(OC[C@H]2CCC[C@]23CN(Cc2nccs2)CCO3)nc1 | 3.34
CN1CCN(CC2CC2)C(=O)c2cnc(N3CC[C@@H](O)C3)nc21 | 2.19
Cc1nc(CN(C)CC2CCCN(CCc3ccc(Cl)cc3)C2)n(C)n1 (stereo unspecified) | 4.44
C1CCC(c2nc3c(c(N4CCN5CCCC5C4)n2)CCNCC3)C1 (stereo unspecified) | -1.1
CN(C)C(=O)c1ccc(C2CCCN2C(=O)c2ccccc2N(C)C)s1 (stereo unspecified) | 18.5
Cc1cccc(C(=O)N2CCCCC2c2nc3cc(F)ccc3[nH]2)n1 (stereo unspecified) | -1.99

SMILES | cytotoxicity at 10 µM [%]
CCc1cnc(NCc2nc(COC)no2)nc1 | 7.36
COc1ccccc1OC1CN(c2ccncc2)C1 | -2.76
Cc1nccc(N[C@H]2CN(CCS(C)(=O)=O)C[C@@H]2C2CC2)n1 | 0.34
O=C(Cc1ccc2c(c1)OCO2)N1CCN(c2ccccc2Cl)C(=O)C1 | -0.874
Cc1nc2c(c(N3CCC(CN4CCCC4=O)CC3)n1)CCNCC2 | 8.64
O=C1NCC(CN2CCc3onc(-c4ccc(C(F)(F)F)cc4)c3C2)O1 (stereo unspecified) | 2.02
CCn1c(N)nc2cc(C(=O)NCCc3ccccc3F)cnc21 | -1.83
CCN1CCN(C(=O)CCC2CCN(C(C)CCC(=O)OC)CC2)CC1 (stereo unspecified) | 0.9
COCc1nnc(C(=O)N2CCC(N3CCCCC3)CC2)o1 | 10.2
O[C@@H]1CN(c2nc3ccccc3o2)CC[C@H]1c1ccc2c(c1)OCO2 | 5.36
CC(=O)N[C@@H]1CN(Cc2nc3ccccc3[nH]2)C[C@H]1c1ccc(C)o1 | 2.75
CN(C)CC1(O)CCN(C(=O)Cc2ccc(Cl)c(Cl)c2)C1 (stereo unspecified) | -4
Cc1cc(C(=O)N2CCC(n3cc(CO)nn3)CC2)ccc1F | -4.73
COC(=O)c1cccc(S(=O)(=O)NC(=O)COC2CCCCC2)c1 | -10.1
Cc1nc(C)n(CC2CCCN(Cc3cccc4c3OCCO4)C2)n1 (stereo unspecified) | -5.23
Cc1ccc(C)c(NS(=O)(=O)c2cc3c(c(C(=O)O)c2)OCCO3)c1 | -0.882
N#Cc1cccc(NC(=O)CCn2nc(-c3cccs3)oc2=O)c1 | -2
Cc1cnn(CC2CCCCN2C(=O)c2ccccc2-n2cccn2)c1 (stereo unspecified) | -8.4
Cc1cnn(CC2CCCCN2C(=O)c2ccc3[nH]c(=O)[nH]c3c2)c1 (stereo unspecified) | 5.8
CC(NC(=O)CNCCn1cccn1)c1ccc2c(c1)CCCC2 (stereo unspecified) | -11.4
FC(F)(F)COCCN1CCN(c2ccc3nncn3n2)CC1 | -7.77
O=C(NCc1cc[nH]n1)N1CCN(c2ccccc2Cl)CC1 | -2.82
COc1ccc(C(=O)N(Cc2cnn(C)c2)C(C)C)cc1Br | -9.02

SMILES | cytotoxicity at 10 µM [%]
c1cnnc(N2CCCC2CNCc2ccsc2)c1 (stereo unspecified) | -8.9
Cc1ccc(C)c(OC2CCN(C(=O)c3ccc(C)[nH]c3=O)CC2)c1 | 2.87
Cc1cccc(-c2noc(CN3CCCC(Cn4cncn4)C3)n2)c1 (stereo unspecified) | -3.51
COc1ccc(C(=O)N2CCCCC2Cn2cccn2)c(F)c1 (stereo unspecified) | -5.38
CC(C)N1CCC(CNCc2c[nH]nc2C(C)(C)C)C1 (stereo unspecified) | -2.16
O=C(c1cnc(C2CC2)s1)N1CCCC(n2cccn2)C1 (stereo unspecified) | -13.9
CCc1nc(CNC(C)Cn2cccn2)cs1 (stereo unspecified) | -4.67
CC(C)N(C(=O)Cn1c(-c2ccco2)cc2cccnc21)C(C)C | -4.32
Cc1ccc(OCCCSC2=NCCN2)cc1 | -9.66
CN(C)C[C@H]1OC[C@@H]2CCN(S(=O)(=O)c3cccs3)C[C@@H]21 | 3.04
CCCC(N)CNS(=O)(=O)Cc1cccc(C#N)c1 (stereo unspecified) | 6.13
COc1ccc([C@@H]2CN(Cc3ccncc3)C[C@H]2c2cc[nH]n2)cc1 | -4.96
Cc1ccc(CN2CCOC3(CCN(C(=O)C4CCOC4)CC3)C2)cc1 (stereo unspecified) | 0.933
CN(C)C(=O)NC1COC2(CCN(Cc3ccc(Cl)c(F)c3)CC2)C1 (stereo unspecified) | -76.4
COCCNC(=O)[C@@]12CCO[C@@H]1CCN(Cc1c(C)noc1C)C2 | -2.45
Cc1ccc(C(=O)N2CCn3c(COCC4CC4)cnc3C2C)nc1 (stereo unspecified) | 3.58
CN(C)C(=O)[C@@H]1CC[C@@H]2[C@@H](CCN2Cc2ccccn2)O1 | -3.55
CSc1ccc(C(=O)N2C[C@@H]3CC[C@H]2CN(Cc2ccccc2)C3)cc1 | -5.49
C=c1nc(NC)sc1=C1NC(c2c(C)ncc3c2CCNC3)=NO1 | 1.67
